ChEMBL document CHEMBL3352094, “Trehalose- and glucose-derived glycoamphiphiles: small-molecule and nanoparticle Toll-like receptor 4 (TLR4) modulators” (J Med Chem, 2014)
Activity calls are given as the source filed them. No cut-off for these calls is given here.

Tests used:
Toll-like receptor 4 [1] = target: T1, Toll-like receptor 4 (Homo sapiens, UniProt O00206); experiment: Inhibition of LPS-induced TLR4 activation (unknown origin) expressed in HEK293 Blue cells compound treated for 30 mins prior LPS treatment measured after 2 to 4 hrs by spectrophotometry; type: cell-based
In short: (§1)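 HEK-Blue cells stably transfected with TLR4, MD-2 and CD14 carry a secreted alkaline phosphatase reporter under an NF-κB/AP-1-inducible promoter. TLR4 activation by endotoxin was monitored through secreted alkaline phosphatase.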

Toll-like receptor 4 [2] = target: T1, Toll-like receptor 4; experiment: Agonist activity at TLR4 (unknown origin) expressed in HEK293 Blue cells measured after 2 to 4 hrs by spectrophotometry; type: cell-based; in short: as §1
HEK293 = experiment: Cytotoxicity against HEK-Blue cells after 3 hrs by MTT assay; type: cell-based; conditions: human, hek293, 3 h
Toll-like receptor 4 [3] = target: T1, Toll-like receptor 4; experiment: Agonist activity at human TLR4 expressed in HEK293 cells co-transfected with human MD-2/CD14 assessed as receptor signal after 2 to 4 hrs by dual luciferase reporter gene assay; type: cell-based
In short: (§2)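 Cells were treated with increasing compound concentrations, with or without LPS stimulation (5 nM). Signal is dual-luciferase, normalized, and representative of three independent experiments.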

[4] = target: T2, Toll-like receptor 4 (Mus musculus) (UniProt Q9QUK6); experiment: Agonist activity at mouse TLR4 expressed in HEK293 cells co-transfected with mouse MD-2/CD14 assessed as receptor signal after 2 to 4 hrs by dual luciferase reporter gene assay; type: cell-based; in short: as §2
T2 sequence (whole entry): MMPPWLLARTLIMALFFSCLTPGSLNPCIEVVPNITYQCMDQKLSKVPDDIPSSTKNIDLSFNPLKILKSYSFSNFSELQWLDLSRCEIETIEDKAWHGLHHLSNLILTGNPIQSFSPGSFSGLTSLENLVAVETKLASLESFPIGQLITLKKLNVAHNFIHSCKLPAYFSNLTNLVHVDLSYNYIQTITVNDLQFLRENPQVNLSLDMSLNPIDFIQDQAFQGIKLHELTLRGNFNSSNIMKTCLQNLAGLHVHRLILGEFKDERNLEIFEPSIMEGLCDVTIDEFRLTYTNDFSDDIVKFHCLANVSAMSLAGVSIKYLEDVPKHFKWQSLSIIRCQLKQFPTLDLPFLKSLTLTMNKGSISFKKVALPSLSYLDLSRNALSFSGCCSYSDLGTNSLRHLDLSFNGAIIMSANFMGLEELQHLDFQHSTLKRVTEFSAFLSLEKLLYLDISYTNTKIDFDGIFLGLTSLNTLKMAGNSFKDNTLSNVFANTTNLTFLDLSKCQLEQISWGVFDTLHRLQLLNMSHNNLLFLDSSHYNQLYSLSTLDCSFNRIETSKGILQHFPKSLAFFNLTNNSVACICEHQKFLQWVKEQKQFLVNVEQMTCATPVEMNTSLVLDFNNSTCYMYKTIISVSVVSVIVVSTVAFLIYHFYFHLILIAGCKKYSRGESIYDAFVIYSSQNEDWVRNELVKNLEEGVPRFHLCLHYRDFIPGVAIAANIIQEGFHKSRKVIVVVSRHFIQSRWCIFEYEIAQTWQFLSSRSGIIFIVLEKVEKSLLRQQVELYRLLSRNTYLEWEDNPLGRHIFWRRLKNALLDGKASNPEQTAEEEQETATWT

Toll-like receptor 4 [5] = target: T1, Toll-like receptor 4; experiment: Antagonist activity at human TLR4 expressed in HEK293 cells co-transfected with human MD-2/CD14 assessed as inhibition of LPS-stimulated receptor signal after 2 to 4 hrs by dual luciferase reporter gene assay; type: cell-based; in short: as §2
[6] = target: T2, Toll-like receptor 4 (Mus musculus); experiment: (§3) Antagonist activity at mouse TLR4 expressed in HEK293 cells co-transfected with mouse MD-2/CD14 assessed as inhibition of LPS-stimulated receptor signal after 2 to 4 hrs by dual luciferase reporter gene assay; type: cell-based; in short: as §2
Toll-like receptor 4 [7] = target: T3, Toll-like receptor 4 (Mus musculus, UniProt Q9QUK6); experiment: as §3; type: cell-based; in short: as §2
T3 sequence (Q9QUK6 whole entry): T2 sequence (whole entry)

[8] = target: T2, Toll-like receptor 4 (Mus musculus); experiment: Antagonist activity at mouse TLR4 in mouse BMDM cells assessed as inhibition of LPS-stimulated IL-6 production compound treated for 1 hr before LPS challenge by ELISA; type: cell-based
In short: (§4)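 Bone marrow-derived murine macrophages in RPMI with 10% FBS were pretreated with compound (0–2 µM), and LPS was added 1 hour later. After overnight incubation, IL-6 and TNF-α in the medium were measured by ELISA. Cells not given LPS served as negative controls.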

[9] = target: T2, Toll-like receptor 4 (Mus musculus); experiment: Antagonist activity at mouse TLR4 in mouse BMDM cells assessed as inhibition of LPS-stimulated TNFalpha production compound treated for 1 hr before LPS challenge by ELISA; type: cell-based; in short: as §4
[10] = Amphiphilicity of the compound assessed as critical micelle concentration by spectrofluorophotometry; type: physicochemical
In short: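 The CMC in aqueous solution was determined from the polarity-dependent change in the fluorescence spectrum of pyrene as it partitions into micelles formed by the compound.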

[11] = target: T2, Toll-like receptor 4 (Mus musculus); experiment: Activation of mouse TLR4 in mouse BMDM cells by ELISA; type: cell-based
Toll-like receptor 4 [12] = target: T1, Toll-like receptor 4; experiment: Agonist activity at TLR4 (unknown origin) expressed in HEK293 Blue cells measured after 2 to 4 hrs by spectrophotometry
[13] = target: T2, Toll-like receptor 4 (Mus musculus); experiment: Antagonist activity at mouse TLR4 in mouse BMDM cells assessed as inhibition of LPS-stimulated IL-6 production at 1 to 2 uM for 1 hr before LPS treatment by ELISA; type: cell-based; in short: as §4
[14] = target: T2, Toll-like receptor 4 (Mus musculus); experiment: Antagonist activity at mouse TLR4 in mouse BMDM cells assessed as inhibition of LPS-stimulated TNFalpha production at 1 to 2 uM for 1 hr before LPS treatment by ELISA; type: cell-based; in short: as §4
[15] = target: T2, Toll-like receptor 4 (Mus musculus); experiment: Antagonist activity at mouse TLR4 in mouse BMDM cells assessed as inhibition of LPS-stimulated IL-6 production at 0.1 to 0.5 uM for 1 hr before LPS treatment by ELISA; type: cell-based; in short: as §4
[16] = target: T2, Toll-like receptor 4 (Mus musculus); experiment: Antagonist activity at mouse TLR4 in mouse BMDM cells assessed as inhibition of LPS-stimulated TNFalpha production at 0.1 to 0.5 uM for 1 hr before LPS treatment by ELISA; type: cell-based; in short: as §4
Mus musculus = experiment: Immunosuppressive C57/B16 mouse assessed as inhibition of LPS-induced immune activation measured as TNFalpha secretion at 2 x 10^-7 mol, ip 1 hr prior LPS challenge by ELISA; type: functional, organism-based
In short: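 C57/Bl6 mice were given compound i.p. at 2·10^-7 mol/mouse, then LPS i.p. (1·10^-9 mol/mouse) 1 hour later. Sera were collected three hours after LPS and serum TNF-α concentration was determined.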

T1 sequence (O00206 whole entry): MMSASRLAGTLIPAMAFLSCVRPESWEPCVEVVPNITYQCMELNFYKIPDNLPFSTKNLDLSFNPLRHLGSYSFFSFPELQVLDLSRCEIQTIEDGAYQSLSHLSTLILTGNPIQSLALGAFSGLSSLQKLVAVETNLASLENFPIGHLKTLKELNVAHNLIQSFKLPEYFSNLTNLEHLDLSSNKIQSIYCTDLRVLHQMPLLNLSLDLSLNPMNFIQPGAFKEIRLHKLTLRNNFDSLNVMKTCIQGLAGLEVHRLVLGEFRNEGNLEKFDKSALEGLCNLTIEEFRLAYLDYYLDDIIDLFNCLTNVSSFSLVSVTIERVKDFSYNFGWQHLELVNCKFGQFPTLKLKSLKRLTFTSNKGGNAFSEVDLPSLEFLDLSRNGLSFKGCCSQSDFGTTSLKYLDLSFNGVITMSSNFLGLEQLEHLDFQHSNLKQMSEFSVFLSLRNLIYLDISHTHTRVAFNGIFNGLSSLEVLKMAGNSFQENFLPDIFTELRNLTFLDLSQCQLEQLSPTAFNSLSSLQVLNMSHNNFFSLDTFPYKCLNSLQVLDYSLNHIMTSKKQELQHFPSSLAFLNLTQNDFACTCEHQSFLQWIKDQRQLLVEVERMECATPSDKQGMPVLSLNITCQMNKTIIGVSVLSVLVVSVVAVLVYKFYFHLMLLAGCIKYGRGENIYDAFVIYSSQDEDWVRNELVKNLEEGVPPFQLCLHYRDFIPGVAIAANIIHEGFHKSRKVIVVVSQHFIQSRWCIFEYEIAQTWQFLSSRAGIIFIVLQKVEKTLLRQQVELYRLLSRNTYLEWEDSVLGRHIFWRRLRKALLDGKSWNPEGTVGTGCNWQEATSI

Row | Compound | IC50 (Toll-like receptor 4 [1]) | inhibition (Toll-like receptor 4 [1]) | Activity (Toll-like receptor 4 [2]) | Activity (HEK293) | Activity (Toll-like receptor 4 [3]) | Activity [4] | IC50 (Toll-like receptor 4 [5]) | inhibition (Toll-like receptor 4 [5]) | inhibition [6] | IC50 (Toll-like receptor 4 [7]) | CMC [10] | Activity (Toll-like receptor 4 [12]) | Activity (Toll-like receptor 4 [5]) | Activity [6] | also measured
1 | CCCCCC(=O)O[C@@H]1[C@H](OC(=O)CCCCC)[C@@H](O[C@H]2O[C@H](CSCCN)[C@@H](OC(=O)CCCCC)[C@H](OC(=O)CCCCC)[C@H]2OC(=O)CCCCC)O[C@H](CSCCN)[C@H]1OC(=O)CCCCC | 1300 nM | Dose-dependent effect | inactive | Non-toxic | inactive | inactive | 1400 nM | Dose-dependent effect | Dose-dependent effect | 800 nM | 97.7 µM | inactive |  |  | inhibition [8]: inactive; inhibition [9]: inactive; Activity [11]: inactive
2 | CCCCCC(=O)O[C@@H]1[C@@H](OC(=O)CCCCC)[C@@H](OC)O[C@H](CSCCNC(=S)NCCN(CCN)CCN)[C@H]1OC(=O)CCCCC.Cl | 3700 nM | Dose-dependent effect | inactive | Non-toxic | inactive | inactive | 3900 nM | Dose-dependent effect | Dose-dependent effect | 3300 nM | 59.7 µM | inactive |  |  | inhibition [8]: inactive; inhibition [9]: inactive; Activity [11]: inactive
3 | CCCCCCCCCCCCCCO[C@@H]1[C@H](OCCCCCCCCCCCCCC)[C@@H](O[C@H]2O[C@H](CSCCN)[C@@H](OCCCCCCCCCCCCCC)[C@H](OCCCCCCCCCCCCCC)[C@H]2OCCCCCCCCCCCCCC)O[C@H](CSCCN)[C@H]1OCCCCCCCCCCCCCC |  | inactive |  |  | inactive | inactive |  |  |  |  |  |  | inactive | inactive | 
4 | CCCCCCO[C@H]1[C@@H](OC)O[C@H](CSCCN)[C@@H](O)[C@@H]1OCCCCCC |  | inactive |  |  | inactive | inactive |  |  |  |  |  |  | inactive | inactive | 
5 | CCCCCC(=O)O[C@@H]1[C@@H](OC(=O)CCCCC)[C@@H](OC)O[C@H](Cn2cc(CN(CCNC(=S)NCCN)CCNC(=S)NCCN)nn2)[C@H]1OC(=O)CCCCC |  | inactive |  |  | inactive | inactive |  |  |  |  |  |  | inactive | inactive | 
6 | CCCCCC(=O)O[C@@H]1[C@H](OC(=O)CCCCC)[C@@H](O[C@H]2O[C@H](Cn3cc(CN(CCN)CCN)nn3)[C@@H](OC(=O)CCCCC)[C@H](OC(=O)CCCCC)[C@H]2OC(=O)CCCCC)O[C@H](Cn2cc(CN(CCN)CCN)nn2)[C@H]1OC(=O)CCCCC | 600 nM | Dose-dependent effect | inactive | Non-toxic | inactive | inactive | 200 nM | Dose-dependent effect | Dose-dependent effect | 200 nM | 350 µM | inactive |  |  | inhibition [13]: Dose-dependent effect; inhibition [14]: Dose-dependent effect; inhibition [15]: inactive; inhibition [16]: inactive; inhibition (Mus musculus): Active
7 | CCCCCCO[C@@H]1[C@H](OCCCCCC)[C@@H](O[C@H]2O[C@H](CSCCN)[C@@H](OCCCCCC)[C@H](OCCCCCC)[C@H]2OCCCCCC)O[C@H](CSCCN)[C@H]1OCCCCCC |  | inactive |  |  | inactive | inactive |  |  |  |  |  |  | inactive | inactive | 
8 | CCCCCCO[C@@H]1[C@@H](OCCCCCC)[C@@H](OC)O[C@H](CN)[C@H]1OCCCCCC |  | inactive |  |  | inactive | inactive |  |  |  |  |  |  | inactive | inactive | 
9 | CCCCCC(=O)O[C@@H]1[C@H](OC(=O)CCCCC)[C@@H](O[C@H]2O[C@H](Cn3cc(CNC(=S)NCCN)nn3)[C@@H](OC(=O)CCCCC)[C@H](OC(=O)CCCCC)[C@H]2OC(=O)CCCCC)O[C@H](Cn2cc(CNC(=S)NCCN)nn2)[C@H]1OC(=O)CCCCC | 5000 nM | Dose-dependent effect | inactive | Non-toxic | inactive | inactive | 600 nM | Dose-dependent effect | Dose-dependent effect | 600 nM | 10.9 µM | inactive |  |  | 
10 | CCCCCCCCCCCCCCO[C@H]1[C@@H](OC)O[C@H](CSCCN)[C@@H](O)[C@@H]1OCCCCCCCCCCCCCC |  | inactive |  |  | inactive | inactive |  |  |  |  |  |  | inactive | inactive | 
